# Screening data: PubChem, Broad Institute
# In the library only some 4.3% were active in any assay of this set; here they are far more common.
# DYRK1A inh: rat Dyrk1A kinase inhibitors, primary screen, biochemical, single point, plate reader; Dual specificity tyrosine-phosphorylation-regulated kinase 1A (Rattus norvegicus), Q63470; ADP-Glo luminescence, NFATc1 peptide; inhibition, % at 12.5 µM; 310,000 tested, 0.43% active; in the data active means inhibition above about 50%
# CAL PDZ FP-1: CAL PDZ peptide-binding inhibitors, primary screen, biochemical, fluorescence polarization, Cer-tagged CAL PDZ, HTS; 330,000 tested, 0.02% active; Golgi-associated PDZ and coiled-coil motif-containing protein (Homo sapiens), Q9HD26; inhibition, % at 20 µM; purified CAL PDZ, TMR-peptide fluorescence polarization, 1 h; AID 504414, 2011;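 active means highest replicate inhibition of at least 40%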
#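 Read-out basis: mP drop reported as inhibition | Assay system: Tagged CAL PDZ protein CerCALP, purified | Benchmarks: Unlabelled peptide for full inhibition, DMSO wells as neutral | Schedule: 1 h incubation at room temperature before polarization reading | Buffer or medium: Sodium phosphate/NaCl buffer pH 7.4 with TCEP, IgG, Thesit | Doses: Single point, 20 µM | Measured by: Fluorescence polarization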
# CAL PDZ FP-2: untagged CAL PDZ binding inhibitors, primary screen, biochemical, fluorescence polarization, HTS. inhibition, % at 24.9 µM. purified CAL PDZ, TMR-peptide fluorescence polarization, 1 h. 300,000 tested, 0.92% active;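 active means mean inhibition of at least 30% with at least half of replicates also reaching 30%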
# ALR inh: inhibitors of human ALR sulfhydryl oxidase, primary screen, biochemical, H2O2 detection, HRP-luminol luminescence, single point. 290,000 tested, 3.8% active. FAD-linked sulfhydryl oxidase ALR (Homo sapiens), P55789. AID 485317, 2010. inhibition, % (test concentration not listed). purified ALR, DTT oxidation;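 active means mean replicate inhibition above about 79%, with every replicate also reaching it, limit read from the data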
# Target sequence (P55789 whole entry, looked up): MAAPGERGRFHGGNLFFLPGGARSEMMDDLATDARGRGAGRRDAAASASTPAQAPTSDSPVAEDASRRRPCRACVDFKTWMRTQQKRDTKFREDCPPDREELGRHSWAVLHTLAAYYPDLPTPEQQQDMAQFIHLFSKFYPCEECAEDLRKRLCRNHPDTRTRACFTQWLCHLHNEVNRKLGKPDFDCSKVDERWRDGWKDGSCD
# Rtt109 Vps75: inhibitors of C. albicans Rtt109/Vps75 HAT, primary screen, biochemical, ThioGlo CoA-SH fluorescence, plate reader. 330,000 tested, 0.16% active. purified Rtt109/Vps75, 4 h. inhibition, % at 34.9 µM. Histone acetyltransferase RTT109 (Candida albicans (strain SC5314 / ATCC MYA-2876)), …;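 active means inhibition of at least 50% in every replicate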
# Target sequence (Q5AAJ8 whole entry, looked up): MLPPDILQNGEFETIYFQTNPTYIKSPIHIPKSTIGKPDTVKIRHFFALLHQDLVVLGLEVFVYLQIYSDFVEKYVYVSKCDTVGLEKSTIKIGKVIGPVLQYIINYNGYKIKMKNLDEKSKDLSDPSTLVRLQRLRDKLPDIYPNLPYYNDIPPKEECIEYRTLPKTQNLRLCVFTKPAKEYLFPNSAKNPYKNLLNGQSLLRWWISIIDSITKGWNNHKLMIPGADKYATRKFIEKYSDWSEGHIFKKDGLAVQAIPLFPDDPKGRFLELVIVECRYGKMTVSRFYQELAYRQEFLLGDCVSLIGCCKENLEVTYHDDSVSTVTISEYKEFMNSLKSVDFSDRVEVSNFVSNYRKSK
# Numbers stand for hits; . = inactive; / = not tested or not shown.
SMILES,DYRK1A inh,CAL PDZ FP-1,CAL PDZ FP-2,ALR inh,Rtt109 Vps75
O=C(O)CC/C(=N\Nc1ccccc1[N+](=O)[O-])c1cccs1,/,.,/,98.4,.
O=C(CN1CCN(c2ccc(O)cc2)CC1)Nc1ccc2c(c1)OCCO2,/,.,.,78,.
CCN(CC)CCCn1c2c(c(SCC(=O)Nc3cccc(C)c3C)nc1=O)CCC2,.,.,.,.,.
Cc1cc2nc(-c3cccnc3SCC(=O)NC(C)C)[nH]c2cc1C,.,.,/,.,.
CCn1c(CSCc2ccccc2)n[nH]c1=S,.,.,.,.,.
Cc1ccc(NC(=S)NC2CCN(Cc3ccccc3)CC2)cc1C,.,.,46.9,.,.
C=CCn1c(SCC(=O)Nc2ccc(O)cc2)nc2sc(CC)cc2c1=O,.,.,.,97,.
C#CCOCCOCCOCCNc1nc(N2CCN(C(=O)[C@H](CCCCN)n3cc([C@@H](N)CC(N)=O)nn3)CC2)nc(N2CCN(C(=O)[C@H](CCCCN)n3cc([C@@H](N)CC(N)=O)nn3)CC2)n1,.,.,.,.,.
Cc1cc(C)c(C#N)c(SCc2nnc(-c3ccccc3)o2)n1,.,.,.,.,.
CCN(CC)c1ccc(/C=N/NC(=O)c2c(-c3ccccc3)noc2C)cc1,.,.,.,.,.
COCCn1c(SCC(=O)c2ccccc2)nc2ccccc2c1=O,.,.,.,97,.
CC(=O)NNc1nc(-c2ccc(C)cc2)cs1,.,/,.,83,.
COc1ccc(CCNC(=O)C2CCN(C(=O)c3ccc(C(C)(C)C)cc3)CC2)cc1,.,.,.,.,.
COc1cc(/C=C/C(=O)C2C(=O)C=C(C)OC2=O)cc(OC)c1O (stereo not drawn),.,.,.,98.9,.
CCOC(=O)/C(=C/c1c[nH]c2ccccc12)NC(C)=O,/,.,.,97,.
O=C(CN1CCCCC1)n1c2ccccc2c2ccccc21,.,.,.,.,56
COc1cccc(CNC(=O)COc2ccc(C(=O)c3ccccc3)cc2)c1,.,.,.,/,/
Cc1ccc(C(=O)N/C(=C\c2ccccc2)C(=O)NCc2cccnc2)cc1,.,.,.,.,.
N#Cc1ccccc1OCC(=O)Nc1c(C(=O)C2CC2)oc2ccccc12,.,/,.,90.0,.
CC(=O)Nc1cccc(NC(=O)CSc2nccn2Cc2ccco2)c1,.,.,.,99.0,.
O=c1c2c(-c3cccs3)csc2[nH]c(=S)n1-c1ccccc1,.,/,.,90,.
COC(=O)C1=CN(Cc2ccc(OC)c(OC)c2)C=C(C(=O)OC)C1c1cccc(F)c1,.,.,58,.,.
Cc1ccc(N2C(S)=C(C#N)C(=O)NC23CCCCC3)cc1,.,.,.,.,.
CN(C)CCCNC(=O)C[C@H]1C[C@H](C(=O)N2CCOCC2)[C@@]2(CCC3CCCC3)c3[nH]c4cc(CCC(=O)N(C)C)ccc4c3CCN2C1=O,.,.,.,/,.
COc1ccc(CNC(=O)CN2c3ccccc3S(=O)(=O)c3ccccc32)cc1,.,.,.,.,.
SMILES,DYRK1A inh,CAL PDZ FP-1,CAL PDZ FP-2,ALR inh,Rtt109 Vps75
CCC1CCCCN1C(=O)CCS(=O)(=O)c1ccc2c(c1)CCN2C(C)=O (stereo not drawn),.,.,.,.,.
CC(CCc1ccccc1)NC(=O)CCNC(=O)Cn1ccc2ccccc2c1=O (stereo not drawn),.,.,.,.,.
O=C(NC1CCNCC1)C1CC1,.,.,.,.,.
CCCC(=O)Nc1ccc(N2CCN(C(=O)CCC)CC2)cc1,.,.,39,.,.
N#Cc1c(-c2ccccc2)nc(SCc2nc(N)nc(N3CCCCC3)n2)[nH]c1=O,.,.,.,97,.
Nc1ccc2nc(CCCCCCCCc3nc4ccc(N)cc4[nH]3)[nH]c2c1,.,.,.,96.5,.
C/C(=N\NC(=S)NC1CCCCC1)c1c(F)cccc1F,.,.,43.7,.,/
O=C(COc1ccccc1/C=C1\SC(=O)NC1=O)Nc1ccccc1,.,.,.,/,.
CCOC(=O)NC(=O)/C(N=Nc1ccc(C(F)(F)F)cc1)=C(\C)O,.,.,45,.,.
Cc1cccc(NC2SC(=O)N(c3ccccc3)C2=O)c1 (stereo not drawn),.,.,.,.,.
O=C(/C=C/c1ccco1)NC(=S)Nc1ccccn1,.,.,.,98.7,.
CCCn1c(N)c(NCCN2CCOCC2)c(=O)[nH]c1=O,.,.,.,99,.
O=C(Nc1cc(Cl)cc(Cl)c1)c1cccnc1,.,.,.,.,.
O=C(CN1CCOCC1)Nc1cccc(C(F)(F)F)c1,/,.,.,.,55
Cn1c(-c2ccc(F)cc2)cnc1NCc1cc2c(cc1[N+](=O)[O-])OCO2,.,.,.,93,.
COc1ccc(CC2(CO)CCN(S(=O)(=O)c3sccc3C)CC2)cc1,.,.,.,.,.
Oc1cc2c(cc1O)C1c3ccc(O)c(O)c3OCC1(O)C2 (stereo not drawn),.,.,.,99.6,159.3
CCc1c(C)nc(SCC(=O)c2ccc(C)c(C)c2)[nH]c1=O,.,.,.,.,.
Cc1ccc(N=Nc2c(N)[nH]n3c(=O)cc(-c4ccccc4)nc23)cc1,.,.,.,.,.
CC(=O)c1cccc(NC(=O)CCC(=O)Oc2ccc(C)cc2)c1,.,.,.,.,.
CC(C)(C)c1ccc(/C=N/Nc2ccc(C(=O)O)cc2)cc1,.,.,.,/,.
CC(C)=NNc1nc(-c2ccc(N3C(=O)CCC3=O)cc2)cs1,.,.,.,99,.
Nn1c(=S)[nH]nc(Cc2ccc(O)cc2)c1=O,.,.,.,80,.
CCCc1c(C)c2cccc(C)c2[nH]c1=O,.,/,.,.,.
COC(=O)[C@H](Cc1ccccc1)NC(=O)NC(C)CCc1ccccc1 (stereo partly drawn),.,/,42,.,.
SMILES,DYRK1A inh,CAL PDZ FP-1,CAL PDZ FP-2,ALR inh,Rtt109 Vps75
CC(=O)c1ccc(N2CCN(C(=O)CCC(=O)c3cccs3)CC2)cc1,.,.,.,/,.
Cc1cc(=O)oc2cc(OCC(O)Cn3ccnc3)ccc12 (stereo not drawn),.,.,.,.,.
COc1cc(C(C(=O)NC2CCCC2)N(C(=O)Cc2cccs2)C2CC2)cc(OC)c1OC (stereo not drawn),.,.,.,.,.
CN1N=C(c2ccc(Cl)cc2)CC(c2ccc(Cl)cc2)C1=O (stereo not drawn),.,.,.,/,.
CC(C)(C)NC(=O)CN(C(=O)CCC(=O)Nc1nccs1)c1ccc(F)cc1,.,.,.,.,.
Cc1ccc(S(=O)(=O)NN2C(=O)/C(=C/c3cccnc3)SC2=S)cc1,.,.,.,96,.
Cc1ccc(C(=O)/C=C/C(=O)O)cc1,.,.,.,98.1,/
Cc1cc2cc(CNC(=O)C3CCCC3)ccc2n1C,.,.,/,96.6,.
Cc1ccc(C(=O)Nc2ccc3c(c2)nc2n3CCSC2)cc1,.,.,.,98.3,.
COc1ccc2[nH]c3c(N4CCN(Cc5ccc6c(c5)OCO6)CC4)ncnc3c2c1,.,.,.,97,.
